Data on one molecule can be found in ChEMBL document CHEMBL1132613 (J Med Chem, 1999).

For orientation: Ki means the dissociation constant of the complex between target and ligand, obtained from inhibition or displacement. Read a high Ki as weaker binding.

Experiment [1] deals with 5-hydroxytryptamine receptor 2A (Homo sapiens, UniProt P28223). Put plainly: Compound was tested for the displacement of [125I]-DOI from clone human 5-hydroxytryptamine 2A receptor. The essentials:
(§1)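 Membranes from AV12 hamster fibroblasts stably expressing human 5-HT2A or 5-HT2C. [125I]DOI was about 0.07–0.15 nM final. Buffer was 50 mM Tris-HCl pH 7.4 with 10 μM pargyline, 9.75 mM MgCl2, 0.5 mM Na2-EDTA and 0.1% Na ascorbate. Incubation was 30 min at 37 °C with about 40 μg protein (2A) or 30 μg (2C). Nonspecific binding used 1 μM ketanserin (2A) or 10 μM mianserin (2C). Read by gamma counting; sigmoid nonlinear regression.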
For orientation: In a radioligand displacement assay an active substance lowers the binding of a labelled ligand.

Experiment [2] deals with T1, 5-hydroxytryptamine receptor 2C (Homo sapiens, UniProt P28335).
T1 sequence (P28335 whole entry): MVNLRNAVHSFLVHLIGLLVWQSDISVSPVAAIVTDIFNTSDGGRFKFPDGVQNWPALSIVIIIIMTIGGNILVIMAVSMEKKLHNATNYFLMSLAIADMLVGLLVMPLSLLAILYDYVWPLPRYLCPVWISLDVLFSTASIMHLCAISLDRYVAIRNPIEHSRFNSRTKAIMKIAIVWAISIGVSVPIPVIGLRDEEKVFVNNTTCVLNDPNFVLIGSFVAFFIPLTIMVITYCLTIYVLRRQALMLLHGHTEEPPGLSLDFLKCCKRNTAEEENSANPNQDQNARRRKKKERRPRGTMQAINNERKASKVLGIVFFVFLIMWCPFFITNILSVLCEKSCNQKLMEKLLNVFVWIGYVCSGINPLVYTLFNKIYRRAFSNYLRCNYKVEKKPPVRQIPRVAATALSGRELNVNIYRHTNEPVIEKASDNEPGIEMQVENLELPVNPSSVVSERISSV
Put plainly: Compound was tested for the displacement of [125I]DOI from cloned human 5-hydroxytryptamine 2C receptor. The essentials: as §1

For experiment [3], the target named is 5-hydroxytryptamine receptor 2B (Homo sapiens, UniProt P41595). Nature of the experiment: Compound was tested for the displacement of [3H]5-HT from clone human 5-hydroxytryptamine 2B receptor. The gist of the method: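 Membranes from AV12 cells stably expressing human 5-HT2B, 100–150 μg protein. [3H]-5-HT was about 2 nM (1.7–2.5 nM) final. Buffer was 50 mM Tris pH 7.4 with 3 mM CaCl2, 10 μM pargyline and 0.1% ascorbic acid. Drug dilutions spanned 6 log units. Incubation was 15 min at 37 °C. Nonspecific binding used 10 μM 5-HT or 1-NP. PEI-soaked GF/B filtration, scintillation counting, triplicate, sigmoid nonlinear regression.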

In experiment [4] the test system is Rattus norvegicus. Put plainly: Percentage of animals failing to emit 50 lever presses within 15 min in DOI trained rats at a compound dose of 16 mg/kg. Format: functional. The gist of the method:
(§2)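 Male Sprague–Dawley rats (200–220 g) in a two-lever, FR50 food-reinforced task. Rats were trained to discriminate saline from LSD tartrate (0.08 mg/kg), DOI HCl (0.4 mg/kg) or LY293284 (0.025 mg/kg) in 15-min sessions. %SDL is the share of rats making over 80% of presses on the drug lever. %D is the share failing to make 50 presses within 15 min. ED50 by Litchfield–Wilcoxon log-probit.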

Experiment [5] concerns Rattus norvegicus. Nature of the experiment: Percentage of animals failing to emit 50 lever presses within 15 min in DOI trained rats at a compound dose of 2 mg/kg. Format: functional. The gist of the method: as §2
Experiment [6] concerns Rattus norvegicus. Put plainly: Percentage of animals failing to emit 50 lever presses within 15 min in DOI trained rats at a compound dose of 4 mg/kg. Format: functional. The gist of the method: as §2
Experiment [7] deals with Rattus norvegicus. Nature of the experiment: Percentage of animals failing to emit 50 lever presses within 15 min in DOI trained rats at a compound dose of 8 mg/kg. In kind it is functional. The gist of the method:
as §2

Experiment [8] concerns Rattus norvegicus. Nature of the experiment: Percentage of animals failing to emit 50 lever presses within 15 min in LSD trained rats at a compound dose of 0.5 mg/kg. Format: functional. The essentials:
as §2

Experiment [9] concerns Rattus norvegicus. Nature of the experiment: Percentage of animals failing to emit 50 lever presses within 15 min in LSD trained rats at a compound dose of 1.0 mg/kg. In kind it is functional. The gist of the method: as §2
In experiment [10] the test system is Rattus norvegicus. Nature of the experiment: Percentage of animals failing to emit 50 lever presses within 15 min in LSD trained rats at a compound dose of 2.0 mg/kg. Format: functional. The essentials:
as §2

For experiment [11], the system named is Rattus norvegicus. Nature of the experiment: Percentage of animals failing to emit 50 lever presses within 15 min in LSD trained rats at a compound dose of 8.0 mg/kg. In kind it is functional. The gist of the method: (§3)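 Two-lever drug discrimination in male Sprague–Dawley rats (200–220 g at start), trained against saline on LSD tartrate (0.08 mg/kg), DOI HCl (0.4 mg/kg) or LY293284 (0.025 mg/kg). FR50 food-pellet reinforcement, levers counterbalanced, 15-min sessions at 22–24 °C. %D is the share of tested rats not completing 50 lever presses within 15 min.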

Experiment [12] deals with Rattus norvegicus. Nature of the experiment: Percentage of animals failing to emit 50 lever presses within 15 min in […] trained rats at a compound dose of 16 mg/kg. In kind it is functional. The gist of the method:
as §3

Experiment [13] deals with Rattus norvegicus. Nature of the experiment: Percentage of animals emitting >80% of lever presses in DOI trained rats at a compound dose of 12.6 uM/Kg. In kind it is functional. The gist of the method: as §2
For experiment [14], the system named is Rattus norvegicus. Nature of the experiment: Percentage of animals emitting >80% of lever presses in DOI trained rats at a compound dose of 25.3 uM/Kg. Format: functional. The gist of the method: as §2
Experiment [15] concerns Rattus norvegicus. Put plainly: Percentage of animals emitting >80% of lever presses in DOI trained rats at a compound dose of 50.6 uM/Kg. Format: functional. The gist of the method: as §2
The subject of experiment [16] is Rattus norvegicus. Put plainly: Percentage of animals emitting >80% of lever presses in DOI trained rats at a compound dose of 6.32 uM/Kg. Format: functional. The essentials:
as §2

The subject of experiment [17] is Rattus norvegicus. Nature of the experiment: Percentage of animals emitting >80% of lever presses in LSD trained rats at a compound dose of 1.58 uM/Kg. In kind it is functional. The gist of the method: as §2
The subject of experiment [18] is Rattus norvegicus. Nature of the experiment: Percentage of animals emitting >80% of lever presses in LSD trained rats at a compound dose of 50.6 uM/Kg. Format: functional. The gist of the method:
as §2

Experiment [19] has as its system Rattus norvegicus. Nature of the experiment: Percentage of animals emitting >80% of lever presses in LSD trained rats at a compound dose of 6.32 uM/Kg. Format: functional. The gist of the method: as §2
In experiment [20] the test system is Rattus norvegicus. Nature of the experiment: Percentage of animals emitting >80% of lever presses in […] trained rats at a compound dose of 50.6 uM/Kg. Format: functional. The gist of the method: as §2
Experiment [21] relates to Rattus norvegicus. Put plainly: Percentage of animals emitting >80% of lever presses in […] trained rats at a compound dose of 6.32 uM/Kg. Format: functional. The gist of the method:
as §2

Experiment [22] has as its system Rattus norvegicus. Put plainly: Percentage of animals emitting >80% of lever presses in LSD trained rats at a compound dose of 12.6 uM/Kg. Format: functional. The essentials:
as §2

In experiment [23] the test system is Rattus norvegicus. Put plainly: Percentage of animals failing to emit 50 lever presses within 15 min in […] trained rats at a compound dose of 8 mg/kg. In kind it is functional. The essentials:
as §3

Chain of 5-hydroxytryptamine receptor 2A (P28223 whole entry): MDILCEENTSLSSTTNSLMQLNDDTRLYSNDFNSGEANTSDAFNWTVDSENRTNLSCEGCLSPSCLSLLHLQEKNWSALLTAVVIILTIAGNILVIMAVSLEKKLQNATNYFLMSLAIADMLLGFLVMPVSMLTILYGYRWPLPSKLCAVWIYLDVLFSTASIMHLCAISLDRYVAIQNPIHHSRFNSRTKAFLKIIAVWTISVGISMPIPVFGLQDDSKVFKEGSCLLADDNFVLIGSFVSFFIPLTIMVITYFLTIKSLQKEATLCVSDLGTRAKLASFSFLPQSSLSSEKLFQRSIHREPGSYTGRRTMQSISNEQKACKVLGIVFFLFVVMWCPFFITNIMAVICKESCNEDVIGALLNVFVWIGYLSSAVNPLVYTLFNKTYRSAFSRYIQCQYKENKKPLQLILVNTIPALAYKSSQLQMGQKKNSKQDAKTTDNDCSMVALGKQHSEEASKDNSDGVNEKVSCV
Chain of 5-hydroxytryptamine receptor 2B (P41595 whole entry): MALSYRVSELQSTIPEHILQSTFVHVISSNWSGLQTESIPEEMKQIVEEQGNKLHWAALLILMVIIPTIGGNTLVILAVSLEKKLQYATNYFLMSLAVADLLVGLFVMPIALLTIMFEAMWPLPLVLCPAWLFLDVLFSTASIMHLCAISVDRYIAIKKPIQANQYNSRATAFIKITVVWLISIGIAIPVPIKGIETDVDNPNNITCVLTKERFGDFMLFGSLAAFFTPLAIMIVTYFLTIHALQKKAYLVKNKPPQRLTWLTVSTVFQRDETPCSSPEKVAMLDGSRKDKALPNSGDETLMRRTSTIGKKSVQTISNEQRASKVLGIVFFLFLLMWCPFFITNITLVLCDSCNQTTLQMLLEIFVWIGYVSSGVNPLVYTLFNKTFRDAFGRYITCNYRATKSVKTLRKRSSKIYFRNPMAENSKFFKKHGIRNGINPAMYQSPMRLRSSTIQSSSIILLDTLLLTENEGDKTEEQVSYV

Consider `CN(C)CCc1c[nH]c2sccc12`, for which the figures for the Ki in experiment [1], in experiment [2] and in experiment [3] were 106 nM, 102 nM and 483 nM, respectively. Moreover, the D with Rattus norvegicus [4] is on record as 50%; in the experiment on Rattus norvegicus [5], 0%; in the experiment on Rattus norvegicus [6] it was 0%; in the experiment with Rattus norvegicus [7], 12.5%; in the experiment on Rattus norvegicus [8], 22%; with Rattus norvegicus [9], 0%. The D with Rattus norvegicus [10], in the experiment on Rattus norvegicus [11], in the experiment with Rattus norvegicus [12] and in the experiment on Rattus norvegicus [23] was 0% in each case. For the same molecule, the SDL came out at 0% with Rattus norvegicus [13]; 0% in the experiment on Rattus norvegicus [14]; 0% in the experiment with Rattus norvegicus [15]; 0% in the experiment with Rattus norvegicus [16]; 14% in the experiment with Rattus norvegicus [17]; 16.7% in the experiment on Rattus norvegicus [18]. For the same molecule, the SDL amounted to 9% in the experiment with Rattus norvegicus [19], 83% in the experiment with Rattus norvegicus [20], 10% in the experiment on Rattus norvegicus [21] and 16.7% in the experiment on Rattus norvegicus [22].
